Screening results: PubChem BioAssay, several laboratories
An excerpt weighted towards active compounds, which were near 5.1% of everything screened.
APP 5'UTR act – activators of APP 5'UTR luciferase reporter, primary screen, SH-SY5Y cells. activation, % at 2 µM. hit rate 1% among 190,000. SH-SY5Y APP 5'UTR luciferase reporter, luminescence; zero percent = DMSO vehicle wells;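 active = activation above a set limit, based on mean plus 3 SD of controls, cut at about 140% in these data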
STAT3 activator – IL-6 driven STAT3 reporter potentiators, primary screen, U3A cells, luciferase, luminescence, MLSCN library; hit rate 0.91% among 190,000; IL-6 STAT3-luciferase reporter; 100% = signal with IL-6 EC80 alone; activation (% of control), % at 5.6 µM; AID 871, 2007;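 active = activation above the screen-wide mean of compound activation plus 3 SD, cut at about 130% in these data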;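 note: 0% = background luminescence of wells with medium and substrate only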
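system = STAT3-luciferase reporter U3A cells | reagent = IL-6 stimulus at 33 ng/mL final | timing = 1 h compound pre-exposure, 6 h IL-6 stimulation, 37 °C | measured by = luminescence | evaluation = % activation versus median of IL-6-stimulated wells | control set = IL-6-only wells as 100% reference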
STAT1 act – STAT1 signaling activators, primary screen, cell-based, HTS, luciferase reporter. NIH 3T3 STAT1-luciferase reporter, IFN-gamma, luminescence; 100% = IFN-gamma alone, no compound. activation (% of control), % at 5.5 µM. hit rate 2.6% among 200,000. AID 932, 2007;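 active = activation above the screen-wide mean activation plus 3 SD, cut at about 130% in these data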;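 note: raw ratio to IFN-gamma control signal so 100% means no change and 0% no light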
STAT3 blocker – IL-6 driven STAT3 reporter inhibitors, primary screen, U3A cells, luciferase, luminescence, MLSCN library; IL-6 STAT3-luciferase reporter; host cell line lacks STAT1; inhibition, % at 5.5 µM; hit rate 0.89% among 190,000;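 active = inhibition above the mean inhibition across all screened compounds plus 3 SD, cut at about 44% in these data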;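 note: 0% = DMSO only wells and 100% = 100 µM nifuroxazide control wells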
STAT1 inh – STAT1 signaling inhibitors, primary screen, cell-based, HTS, luciferase reporter; NIH 3T3 STAT1-luciferase reporter, IFN-gamma, luminescence; inhibition, % at 5.5 µM; hit rate 0.35% among 200,000; AID 920, 2007;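 active = inhibition above a set limit, the mean inhibition across all tested compounds plus 3 SD, cut at about 34% in these data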;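 note: 0% = IFN-gamma with DMSO and 100% = IFN-gamma with 300 µM nifuroxazide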
NF-kB expr up – activators of NF-kB expression in neurons, primary screen, cell-based, HTS | hit rate 1.6% among 190,000 | fold change at 12.5 µM | human neuronal cells, NF-kB reporter expression; hits give high values; in the data active = fold change above about 3.3
An asterisk follows results filed as active; nt = not tested or not shown.

SMILES | APP 5'UTR act | STAT3 activator | STAT1 act | STAT3 blocker | STAT1 inh | NF-kB expr up
Cc1cccc(OCC(=O)N2CCC(c3ccccc3)C2)c1 (centres undefined) | 131 | 103 | 121 | -1 | -22 | 2.2
COc1ccc(OCC(=O)Nc2ccccc2O)cc1 | 65 | 96 | 88 | 11 | 13 | 5.5*
CC(C)(O)C#Cc1ccc(CN2CCN(Cc3ccsc3)C(CCO)C2)cc1 (centres undefined) | -8 | 100 | 96 | 3 | 2 | 3.8*
Cc1cc(C)nc(SCC(=O)Nc2ccnc3ccccc23)n1 | 5 | 26 | 66 | 86* | 36* | 0.84
O=C(/C=C/c1ccccc1)Nc1ccc2c(c1)C(=O)NC2=O | 8 | 98 | 129* | 11 | -31 | 1.5
CCn1c(/C=C2/C(=O)N(C)c3ccccc32)nc2ccccc2c1=O | -2 | 122 | 100 | -17 | 0 | 0.39
O=C(OCc1nc2ccccc2s1)c1ccco1 | 87 | 133 | 143* | -30 | -49 | 1.1
Cc1ccc2nc(Nc3nc(CSc4nnc(C)s4)cc(=O)[nH]3)nc(C)c2c1 | 8 | 94 | 135* | 9 | -40 | 1.1
CN(C)S(=O)(=O)N1CCc2ccccc2C1 | 6 | 97 | 106 | 6 | -7 | 0.86
Cc1ccc(C)c(OCCn2cc(/C=C(/C#N)C(=O)NCC3CCCO3)c3ccccc32)c1 (centres undefined) | 11 | 102 | 99 | -2 | 1 | 0.69
Nc1nc(NCc2cccs2)nn1-c1ccccc1 | -4 | 117 | 109 | -17 | -10 | nt
O=C(O)CCc1ccc(S(=O)(=O)NCCc2ccccc2)cc1 | 1 | 101 | 101 | 3 | -1 | 0.94
CCCCNC1=CC(=O)C(=O)c2ccccc21 | -11 | 102 | 99 | -1 | 0 | 0.52
COC(=O)C(O)(NC(=O)OCc1ccccc1)C(F)(F)F (centres undefined) | -13 | 96 | 90 | 11 | 12 | 1.2
COc1cccc(OC)c1C(=O)Nc1ccc2c(c1)Cc1ccccc1-2 | 54 | 93 | 102 | 19 | -3 | 1.9
CC(C)N1CCc2c(sc(NC(=S)NC(=O)c3ccccc3)c2C#N)C1 | 30 | 110 | 134* | -9 | -38 | 0.45
c1cc2c(cc1-c1csc(NNC3=NCCCCC3)n1)OCCO2 | 80 | 107 | 144* | -6 | -50 | 0.7
Cc1ccc(C2=NN(C(=O)CN3C(=O)c4ccccc4S3(=O)=O)C(c3ccco3)C2)cc1 (centres undefined) | -8 | 97 | 104 | 5 | -5 | 0.81
c1ccc(-c2csc(Nc3cccnc3)n2)nc1 | 20 | 98 | 127 | 6 | -34 | 1.4
Cc1nc(N[C@@H](Cc2c[nH]c3ccccc23)C(=O)O)c2oc3ccccc3c2n1 | 2 | 150* | 90 | -55 | 11 | 0.84
Cc1cccc(-c2n[nH]c(=S)n2C)c1 | -7 | 101 | 99 | 7 | 1 | 0.94
C=CCN1C(=O)SC(Cc2cccc(OC)c2O)C1=O (centres undefined) | -9 | 99 | 99 | 9 | 0 | 1.3
Cc1cccc(-n2c(C)cc(/C=N\NC(=O)c3ccco3)c2C)c1 | 61 | 106 | 145* | -2 | -52 | 1.9
CCOC(=O)Cc1nc2ccccc2o1 | 2 | 106 | 106 | -3 | -7 | 0.94
COc1cc(SC)ccc1C(=O)Nc1ccccc1C#N | -6 | 133* | 124 | -38 | -26 | 1.9
SMILES | APP 5'UTR act | STAT3 activator | STAT1 act | STAT3 blocker | STAT1 inh | NF-kB expr up
O=C(CCNc1ccc(Cl)cc1)c1cccs1 | 4 | 110 | 130* | -8 | -34 | 2.1
Oc1ccc(Nc2nc(N3CCCC3)c3ccccc3n2)cc1 | -8 | 99 | 115 | 6 | -16 | 0.47
C/C(=N\NC(=O)c1nn(C)cc1Br)c1cccc(NC(=O)C(C)(C)C)c1 | 35 | 103 | 102 | -4 | -2 | 1.3
C/C(=N/NC(=O)CNC(=O)c1ccccn1)c1ccc([N+](=O)[O-])cc1 | 5 | 97 | 95 | 15 | 5 | 0.77
COc1ccc2nc(N/C(=N/S(=O)(=O)c3cccs3)c3ccccc3Cl)sc2c1 | -10 | 97 | 102 | 6 | -3 | 1.1
CCN(CCNC(=O)CN(C)S(=O)(=O)c1cccc2nsnc12)c1ccccc1 | 6 | 106 | 100 | -10 | 0 | 0.72
CCCC(C(=O)NC(C)(C)C)N(C(=O)c1snc(C(N)=O)c1N)c1ccc2c(c1)OCCO2 (centres undefined) | 17 | 76 | 97 | 31 | 2 | 0.62
